Reference: ChEMBL document CHEMBL1144337, “Discovery and structure-activity relationships of 2-benzylpyrrolidine-substituted aryloxypropanols as calcium-sensing receptor antagonists” (Bioorg Med Chem Lett, 2005)

Each molecule was assayed on HEK293 (assay: Inhibitory concentration for the inhibition of intracellular [Ca2+] release in HEK cells by using FLIPR technology). Settings: Homo sapiens.
Format: functional, cell-based
Summary of the method: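 HEK cells over-expressing recombinant human calcium-sensing receptor. Intracellular Ca²⁺ release was stimulated with extracellular Ca²⁺, and inhibition by test compound was read by fluorescence on FLIPR. IC50 values are means of two experiments, with standard deviation reported.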

| SMILES | IC50 |
| --- | --- |
| COc1ccc(CC2CCN(C[C@@H](O)COc3cccc(Cl)c3C#N)CC2)cc1 | > 30 µM |
| N#Cc1c(Cl)cccc1OC[C@H](O)CN1CCC(Cc2ccccc2)C1 (stereo not given in full) | 10 µM |
| COc1ccc(C[C@@H]2CCCN2C[C@@H](O)COc2cccc(Cl)c2C#N)cc1OC | 0.41 µM |
| CC(C)(Cc1ccc2ccccc2c1)NC[C@@H](O)COc1cccc(Cl)c1C#N | 0.08 µM |
| N#Cc1c(Cl)cccc1OC[C@H](O)CN1CCC(F)(F)[C@H]1Cc1ccccc1 | > 30 µM |
| COc1ccc(C[C@@H]2CCCN2C[C@@H](O)COc2cccc(Cl)c2C#N)cc1 | 0.2 µM |
| N#Cc1c(Cl)cccc1OC[C@H](O)CN1CCC(Cc2ccccc2)CC1 | 2.2 µM |
| COc1cccc(CC2CCN(C[C@@H](O)COc3cccc(Cl)c3C#N)CC2)c1 | 0.64 µM |
| N#Cc1c(Cl)cccc1OC[C@H](O)CN1CCCC(Cc2ccccc2)C1 (stereo not given in full) | > 30 µM |
| N#Cc1c(Cl)cccc1OC[C@H](O)CN1CCCCC1Cc1ccccc1 (stereo not given in full) | > 30 µM |
| N#Cc1c(Cl)cccc1OC[C@H](O)CN1CCCC1Cc1ccccc1 (stereo not given in full) | 0.35 µM |
| N#Cc1c(Cl)cccc1OC[C@H](O)CN1CCC[C@H]1Cc1ccccc1O | 0.1 µM |
| N#Cc1c(Cl)cccc1OC[C@H](O)CN1CC[C@@H](O)[C@H]1Cc1ccccc1 | 1.4 µM |
| COc1cccc(C[C@@H]2CCCN2C[C@@H](O)COc2cccc(Cl)c2C#N)c1 | 0.13 µM |
| COc1ccccc1C[C@@H]1CCCN1C[C@@H](O)COc1cccc(Cl)c1C#N | > 30 µM |
| COc1cccc(C(O)[C@@H]2CCCN2C[C@@H](O)COc2cccc(Cl)c2C#N)c1 (stereo not given in full) | > 30 µM |
| CN(C)c1ccc(C[C@@H]2CCCN2C[C@@H](O)COc2cccc(Cl)c2C#N)cc1 | 1.9 µM |
| N#Cc1c(Cl)cccc1OC[C@H](O)CN1CC[C@H](F)[C@H]1Cc1ccccc1 | 2.8 µM |
| N#Cc1c(Cl)cccc1OC[C@H](O)CN1CCC[C@H]1Cc1ccc(O)cc1 | > 30 µM |
| N#Cc1c(Cl)cccc1OC[C@H](O)CN1CCC[C@H]1Cc1cccc(F)c1 | 0.15 µM |
| N#Cc1c(Cl)cccc1OC[C@H](O)CN1CCC[C@H]1C(O)c1cccc(F)c1 (stereo not given in full) | 2.3 µM |
| N#Cc1c(Cl)cccc1OC[C@H](O)CN1CCC[C@@H]1Cc1ccccc1 | > 30 µM |
| N#Cc1c(Cl)cccc1OC[C@H](O)CN1CCC[C@H]1Cc1ccccc1 | 0.12 µM |
| N#Cc1c(Cl)cccc1OC[C@H](O)CN1CCC(Cc2cc(F)ccc2F)CC1 | 2.1 µM |

These molecules were tested against Voltage-gated inwardly rectifying potassium channel KCNH2 (Homo sapiens, UniProt Q12809) (assay: Inhibitory concentration against human Kv11.1 ERG potassium channel). Settings: not given.
Sequence of Voltage-gated inwardly rectifying potassium channel KCNH2 (Q12809 whole entry): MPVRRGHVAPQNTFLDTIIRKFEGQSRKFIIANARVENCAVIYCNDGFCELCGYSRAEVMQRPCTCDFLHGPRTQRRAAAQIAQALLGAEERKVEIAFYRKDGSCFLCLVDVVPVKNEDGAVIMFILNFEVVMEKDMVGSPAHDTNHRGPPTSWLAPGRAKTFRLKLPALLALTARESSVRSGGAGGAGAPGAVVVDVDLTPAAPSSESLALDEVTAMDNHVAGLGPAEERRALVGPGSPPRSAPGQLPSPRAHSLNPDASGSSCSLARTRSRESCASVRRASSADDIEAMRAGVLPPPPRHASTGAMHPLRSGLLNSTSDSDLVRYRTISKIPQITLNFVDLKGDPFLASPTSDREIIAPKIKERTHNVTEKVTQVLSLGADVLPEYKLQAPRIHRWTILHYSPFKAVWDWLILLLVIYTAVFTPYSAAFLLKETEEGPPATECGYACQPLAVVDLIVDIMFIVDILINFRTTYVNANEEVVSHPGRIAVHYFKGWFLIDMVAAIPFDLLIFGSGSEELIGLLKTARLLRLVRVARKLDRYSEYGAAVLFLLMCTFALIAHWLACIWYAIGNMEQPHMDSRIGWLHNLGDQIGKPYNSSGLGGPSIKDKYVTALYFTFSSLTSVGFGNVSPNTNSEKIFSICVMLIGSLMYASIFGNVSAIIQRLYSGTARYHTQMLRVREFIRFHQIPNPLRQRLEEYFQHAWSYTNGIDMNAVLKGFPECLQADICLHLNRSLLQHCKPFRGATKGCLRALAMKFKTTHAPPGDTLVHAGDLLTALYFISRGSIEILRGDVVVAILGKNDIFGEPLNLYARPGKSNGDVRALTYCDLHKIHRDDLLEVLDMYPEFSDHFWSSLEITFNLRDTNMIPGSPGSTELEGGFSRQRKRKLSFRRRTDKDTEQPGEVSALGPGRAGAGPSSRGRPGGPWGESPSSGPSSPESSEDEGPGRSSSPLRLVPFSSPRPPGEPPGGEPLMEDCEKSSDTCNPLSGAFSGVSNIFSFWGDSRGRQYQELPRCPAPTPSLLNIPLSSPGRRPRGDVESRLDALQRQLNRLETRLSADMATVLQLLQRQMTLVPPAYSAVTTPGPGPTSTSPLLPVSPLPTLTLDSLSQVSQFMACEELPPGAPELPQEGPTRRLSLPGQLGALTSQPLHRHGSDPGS
Summary of the method: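 Inhibition of hERG K+ current, measured by a patch-clamp assay, reported as an IC50.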

| SMILES | IC50 |
| --- | --- |
| CC(C)(Cc1ccc2ccccc2c1)NC[C@@H](O)COc1cccc(Cl)c1C#N | 0.194 µM |
